Here are results for seven compounds from ChEMBL document CHEMBL1156641, “Linear and cyclic C18 terpenoids from the southern Australian marine brown alga Cystophora moniliformis” (J Nat Prod, 2008).

A word on the IC50: it is the point on the concentration scale where inhibition reaches its midpoint. A low value points to higher potency.

Calls of active or inactive are those of the source. The calls are words filed in the database; no cut-off is given here.

Test [1] deals with Trichophyton mentagrophytes. In words: […] activity against Trichophyton mentagrophytes ATCC 28185 assessed as zone of inhibition. The class given is functional. Put shortly:
(§1)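 Disk diffusion: fungal inoculum of known concentration mixed into potato dextrose or Mueller Hinton agar and poured as a lawn. Samples at 1 mg/mL were applied to 6 mm filter paper disks, solvent evaporated, and disks placed on the seeded agar with solvent and positive controls. After incubation, the zone of inhibition outside the disk was measured as radius in mm.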

For test [2], the system named is Trichophyton mentagrophytes. Briefly: […] activity against Trichophyton mentagrophytes ATCC 28185 assessed as zone of inhibition at 1 mg/mL. The class given is functional, organism-based. Put shortly: as §1
Test [3] has as its system P388. Briefly: Antitumor activity against mouse P388 cells after 72 hrs by MTT assay. The class given is functional, cell-based. Particulars: P388, 72 h. Put shortly: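 P388 murine leukemia cells were incubated 72 h with a 2-fold dilution series of sample, tested from 1 mg/mL. Growth was read by MTT reduction to formazan (absorbance) relative to untreated control cells. The concentration giving 50% growth reduction is reported as IC50.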
In general terms: Formazan colour is commonly taken as a measure of viable cells.

On to `CC(=O)CC/C=C(\C)CC[C@H]1C(C)(C)[C@@H](O)CC[C@]1(C)O` [MONILIFORMINOL A], for which the “inhibition zone (IZ)” value in test [1] is reported as 1 mm. For the same compound, in test [2], the outcome was inactive. Further, the IC50 in test [3] was above 40 µM.

Take `CC(=O)CC/C=C(\C)CC[C@H]1C(C)(C)[C@@H](O)CC[C@@]1(C)O` [MONILIFORMINOL B]: in test [1], the “inhibition zone (IZ)” value is 1 mm. Further, the outcome in test [2] was inactive. In test [3], this compound showed an IC50 above 40 µM.

Turning to `CC(=O)CC/C=C(\C)CC/C=C(\C)CC[C@@H](O)C(C)(C)O`, the “inhibition zone (IZ)” value in test [1] was found to be 1 mm. Also, the result in test [2] was inactive. The compound further registered an IC50 in test [3] above 40 µM.

As for `CC(=O)CC/C=C(\C)CCC1=C(C)CC[C@H](O)C1(C)C`, the “inhibition zone (IZ)” value in test [1] was 1 mm. Further, the result in test [2] was inactive. In addition, the half-maximal inhibitory concentration (IC50) in test [3] is above 40 µM.

With `COC(C)(C)[C@H](O)CC/C(C)=C/CC/C(C)=C/CCC(C)=O`, the “inhibition zone (IZ)” value in test [1] turned out to be 1 mm. In addition, the outcome in test [2] was inactive. This compound returned an IC50 in test [3] above 40 µM.

As to `CC(=O)CC/C=C(\C)CC/C=C(\C)CC/C=C(/C)CO`, the “inhibition zone (IZ)” value in test [1] was 1 mm. The outcome in test [2] was inactive. Moreover, the IC50 in test [3] was above 40 µM.

On to `C=C(C)[C@H](O)CC/C(C)=C/CC/C(C)=C/CCC(C)=O`, for which the “inhibition zone (IZ)” value in test [1] amounted to 1 mm. The result in test [2] was inactive. This compound yielded an IC50 in test [3] above 40 µM.
